Test [1] addresses T1, Sodium- and chloride-dependent GABA transporter 3 (Mus musculus, UniProt P31650).
T1 sequence (P31650 whole entry): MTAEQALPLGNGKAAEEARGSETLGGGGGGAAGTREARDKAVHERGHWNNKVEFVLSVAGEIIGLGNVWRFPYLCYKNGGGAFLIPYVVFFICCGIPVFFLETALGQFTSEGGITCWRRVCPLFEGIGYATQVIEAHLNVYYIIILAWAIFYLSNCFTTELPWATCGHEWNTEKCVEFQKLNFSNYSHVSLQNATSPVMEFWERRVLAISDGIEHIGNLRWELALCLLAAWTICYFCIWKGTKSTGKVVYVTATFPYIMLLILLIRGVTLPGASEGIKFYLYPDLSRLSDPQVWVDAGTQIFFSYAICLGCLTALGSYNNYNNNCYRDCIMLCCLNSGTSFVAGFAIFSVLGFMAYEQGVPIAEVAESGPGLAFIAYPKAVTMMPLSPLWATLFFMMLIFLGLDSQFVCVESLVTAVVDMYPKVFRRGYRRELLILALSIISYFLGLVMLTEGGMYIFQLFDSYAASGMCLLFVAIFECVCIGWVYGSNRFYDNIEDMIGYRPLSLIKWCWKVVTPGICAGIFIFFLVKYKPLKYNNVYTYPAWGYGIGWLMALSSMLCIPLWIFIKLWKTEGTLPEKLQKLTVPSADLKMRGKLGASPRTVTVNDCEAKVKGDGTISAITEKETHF
As to the kind of experiment: Inhibition of mouse GAT3-mediated [3H]GABA uptake expressed in human HEK cells. In outline: (§1)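 Specific [3H]GABA uptake was measured at the murine transporter subtype, and results are given as pIC50 ± SEM from three independent experiments, each run in triplicate.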

A short description of test [2]: Inhibition of mouse GAT3-mediated [3H]GABA uptake expressed in BHK cells.
Test [3] is described as follows: Inhibition of mouse GAT2-mediated [3H]GABA uptake expressed in BHK cells.
Test [4] deals with T2, Sodium- and chloride-dependent GABA transporter 2 (Mus musculus, UniProt P31649).
T2 sequence (P31649 whole entry): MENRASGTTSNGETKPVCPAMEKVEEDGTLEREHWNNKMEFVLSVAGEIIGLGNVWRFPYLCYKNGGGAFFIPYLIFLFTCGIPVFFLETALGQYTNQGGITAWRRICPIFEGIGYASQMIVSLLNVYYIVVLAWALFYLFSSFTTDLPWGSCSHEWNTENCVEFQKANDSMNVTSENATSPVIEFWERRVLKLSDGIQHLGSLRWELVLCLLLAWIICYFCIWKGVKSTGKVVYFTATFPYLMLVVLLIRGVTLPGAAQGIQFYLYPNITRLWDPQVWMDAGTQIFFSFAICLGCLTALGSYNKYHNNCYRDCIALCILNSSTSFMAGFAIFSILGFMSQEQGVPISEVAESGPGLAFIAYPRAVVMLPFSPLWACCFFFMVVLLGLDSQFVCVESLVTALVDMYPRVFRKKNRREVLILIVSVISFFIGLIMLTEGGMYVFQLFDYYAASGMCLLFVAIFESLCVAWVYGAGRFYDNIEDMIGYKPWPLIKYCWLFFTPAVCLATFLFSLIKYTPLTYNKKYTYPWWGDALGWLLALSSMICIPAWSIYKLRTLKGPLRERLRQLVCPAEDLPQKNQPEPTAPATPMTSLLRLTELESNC
As to the kind of experiment: Inhibition of mouse GAT2-mediated [3H]GABA uptake expressed in human HEK cells. An outline of the steps: as §1

Each structure is given as a SMILES string.

Here are results for 14 compounds from BindingDB's records for doi:10.1016/j.bmc.2011.08.039 (Ludwig-Maximilians-University Munich, 2011).

In general, IC50 refers to the point on the concentration scale where inhibition reaches its midpoint. As to `COc1ccccc1C1(O)CCN(CCCn2c3ccccc3c3ccccc32)CC1`, the IC50 is 11.7 µM in test [1], 40.7 µM in test [2], 1.41 µM in test [3] and 8.13 µM in test [4].
Consider `c1ccc(C(CCCNCc2nnnn2C2CCCCC2)c2ccccc2)cc1`, for which the IC50 in test [1] was determined as 17.4 µM; in test [4], 21.9 µM.
Consider `c1ccc(Cn2nnnc2CNCCCC(c2ccccc2)c2ccccc2)cc1`, for which the concentration for half-maximal inhibition (IC50) was determined as 40.7 µM in test [1] and 15.5 µM in test [4].
For `C(CNCc1nnnn1C1CCCCC1)=C(c1ccccc1)c1ccccc1`, the results for the IC50 in test [1] and in test [4] were 18.2 µM and 24.5 µM, respectively.
In the case of `C(CNCc1nnnn1Cc1ccccc1)=C(c1ccccc1)c1ccccc1`, the IC50 in test [1] was 34.7 µM; in test [4], 24.5 µM.
Consider `CC(C)(C)CC(C)(C)n1nnnc1CNC(c1ccccc1)c1ccccc1`, for which, in test [1], the half-inhibitory concentration (IC50) is 60.3 µM.
In turn, `c1ccc(C(NCc2nnnn2C2CCCCC2)c2ccccc2)cc1` gave a half-maximal inhibitory concentration (IC50) in test [1] of 24.5 µM.
The same measure, in the same setting: the same measure for `c1ccc(Cn2nnnc2CNC(c2ccccc2)c2ccccc2)cc1`: 16.2 µM; for `c1ccc(Cn2nnnc2CNCC(c2ccccc2)c2ccccc2)cc1`: 44.7 µM; for `CC(C)(C)CC(C)(C)n1nnnc1CNCCC(c1ccccc1)c1ccccc1`: 8.13 µM.
Regarding `CC(C)(C)CC(C)(C)n1nnnc1CNCC=C(c1ccccc1)c1ccccc1`, the figures for the half-inhibitory concentration (IC50) in test [1] and in test [4] were 22.9 µM and 10.2 µM, respectively.
The compound `C(CCNCc1nnnn1C1CCCCC1)=C(c1ccccc1)c1ccccc1` had an IC50 in test [1] of 21.4 µM.
`CC(C)(C)CC(C)(C)n1nnnc1CNCCCC(c1ccccc1)c1ccccc1`: the 50% inhibitory concentration (IC50) in test [1] was found to be 12.9 µM; in test [4], 16.6 µM.
In the case of `CC(C)(C)CC(C)(C)n1nnnc1CNCCC=C(c1ccccc1)c1ccccc1`, in test [1], the half-maximal inhibitory concentration (IC50) worked out at 12.3 µM.
